For data set [1], the species on record is Homo sapiens. Nature of the data set: Potentiation of doxorubicin-induced cytotoxicity in human differentiated primary glioblastoma cells assessed as increase in doxorubicin-induced reduction in cell viability at 10 nM after 72 hrs by ATPlite luminescence assay. It is filed as functional, cell-based. The procedure, abridged:
(§1)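 Primary glioblastoma or mesothelioma differentiated and stem cells incubated 72 h with medium, 5 µM doxorubicin, 10 nM compound or 1 µM elacridar, alone or combined (DMSO 1% v/v). Viability by ATPlite luminescence as % of untreated RLU. Quadruplicates, n=3, mean ± SEM, one-way ANOVA.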
In general terms: Cellular ATP, detected with luciferase, serves as a proxy for viable cell number.

Data set [2] concerns the target T1, ATP-dependent translocase ABCB1 (Homo sapiens, UniProt P08183). Nature of the data set: Inhibition of MDR1 in human MSC assessed as increase in doxorubicin-induced cell toxicity at 10 nM after 24 hrs by LDH release assay. To be noted: 0.01 µM. In general terms: LDH in the medium is a marker of cell lysis.
The species entered for data set [3] is Homo sapiens. Nature of the data set: Induction of intracellular doxorubicin accumulation in human differentiated primary glioblastoma cells at 10 to 10000 nM after 3 hrs by spectrofluorimetric analysis. It is filed as functional, cell-based. Put shortly: (§2)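 Differentiated or stem cells from primary glioblastoma or mesothelioma of 3 patients (stem cells used within passage 6). Incubated 3 h with 5 µM doxorubicin, alone or with compound (DMSO 1% v/v). Washed, lysed in ethanol/0.3 N HCl, doxorubicin fluorescence read at ex 475/em 553 nm and expressed as nmol/mg cell protein via calibration curve. Duplicates, n=3, mean ± SEM.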

For data set [4], the target named is T1, ATP-dependent translocase ABCB1. Kind of data set: Inhibition of MDR1 (unknown origin) expressed in MDCK cells assessed as increase in calcein-AM accumulation after 30 mins by calcein-AM dye based fluorescence assay. It is filed as cell-based. To be noted: read-out: EC50. The procedure, abridged:
(§3)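 MDCK-MDR1 or MDCK-MRP1 cells seeded at 30,000/well and grown to confluence overnight. Compound (0.1–100 µM final, in medium) incubated 30 min at 37 °C, then calcein-AM added (2.5 µM final) for 30 min. Cells washed with ice-cold PBS and read at ex 485/em 535 nm. EC50 fitted from % fluorescence increase over untreated vs log dose. Mean ± SEM, three experiments in triplicate.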

Data set [5] is filed under the species Homo sapiens. Kind of data set: Potentiation of doxorubicin-induced cytotoxicity in human differentiated primary mesothelioma cells assessed as increase in doxorubicin-induced reduction in cell viability at 10 nM after 24 hrs by LDH release assay. It is filed as functional, cell-based.
For data set [6], the target named is T1, ATP-dependent translocase ABCB1. Nature of the data set: Inhibition of MDR1 in human GSC assessed as increase in doxorubicin-induced cell toxicity at 10 nM after 24 hrs by LDH release assay. To be noted: 0.01 µM.
Data set [7] shares this target. Nature of the data set: Inhibition of MDR1 in human primary glioblastoma stem cells assessed as increase in intracellular doxorubicin accumulation at 10 to 10000 nM after 3 hrs by spectrofluorimetric analysis. It is filed as cell-based. Put shortly:
as §2

The target is the same in data set [8]. Kind of data set: Inhibition of MDR1 in human primary mesothelioma stem cells assessed as increase in intracellular doxorubicin accumulation at 10 to 10000 nM after 3 hrs by spectrofluorimetric analysis. It is filed as cell-based. The procedure, abridged:
as §2

Data set [9] is filed under the species Homo sapiens. Nature of the data set: Induction of intracellular doxorubicin accumulation in human differentiated primary mesothelioma stem cells at 10 to 10000 nM after 3 hrs by spectrofluorimetric analysis. It is filed as functional, cell-based. Put shortly: as §2
The nature of data set [10]: Cytotoxicity against human GSC at 10 nM after 24 hrs by LDH release assay. The note with it: 0.01 µM.
For data set [11], the species on record is Homo sapiens. Nature of the data set: Induction of doxorubicin accumulation in P-gp knocked out human primary glioblastoma stem cells co-expressing CRISPR-Cas at 10 nM after 3 hrs by spectrofluorimetric analysis. It is filed as functional. The procedure, abridged: (§4)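 Patient-derived glioblastoma (line 4, patient #2) or mesothelioma (line 5, patient #1) stem cells, untreated, scrambled CRISPR-Cas or P-gp CRISPR-Cas knockout. Incubated 3 h with 5 µM doxorubicin. Cells lysed in ethanol/0.3 N HCl and doxorubicin read fluorimetrically at ex 475/em 553 nm, converted to nmol/mg protein by calibration. Duplicates, n=3, mean ± SEM, one-way ANOVA.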

Data set [12] addresses T1, ATP-dependent translocase ABCB1. Nature of the data set: Inhibition of MDR1 in human primary mesothelioma stem cells assessed as increase in doxorubicin-induced reduction in cell viability at 10 nM after 72 hrs by ATPlite luminescence assay. To be noted: 0.01 µM. The procedure, abridged: as §1
Data set [13] is filed under the species Homo sapiens. Nature of the data set: Potentiation of doxorubicin-induced cytotoxicity in human differentiated primary mesothelioma cells assessed as increase in doxorubicin-induced reduction in cell viability at 10 nM after 72 hrs by ATPlite luminescence assay. It is filed as functional, cell-based. The procedure, abridged:
as §1

Data set [14] is described as follows: Cytotoxicity against human MSC at 10 nM after 24 hrs by LDH release assay. To be noted: 0.01 µM.
The target of data set [15] is T1, ATP-dependent translocase ABCB1. Kind of data set: Inhibition of MDR1 in human primary glioblastoma stem cells assessed as increase in doxorubicin-induced reduction in cell viability at 10 nM after 24 hrs by LDH release assay. The note with it: 0.01 µM.
Data set [16] addresses MDR1 (ABCB1, P-glycoprotein) (Homo sapiens, UniProt P08183). Nature of the data set: Activity at MDR1 in human Caco2 cells assessed as efflux ratio of apparent permeability from basolateral to apical side over apical to basolateral side. It is filed as cell-based. To be noted: Caco-2. The procedure, abridged: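 Caco-2 cells grown 21 days on filter inserts, then washed with HBSS and equilibrated 30 min at 37 °C. Compound at 100 µM added to the donor side and incubated 120 min at 37 °C. Papp in nm/s calculated as (VA/Area) × ([drug]acceptor/[drug]initial)/time, membrane area 0.11 cm2. BA/AB ratio from two independent experiments.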
(Passage across Caco-2 layers is used to estimate intestinal permeability.)

The species entered for data set [17] is Homo sapiens. Kind of data set: Potentiation of doxorubicin-induced cytotoxicity in human differentiated primary glioblastoma cells assessed as increase in doxorubicin-induced reduction in cell viability at 10 nM after 24 hrs by LDH release assay. It is filed as functional, cell-based.
For data set [18], the species on record is Homo sapiens. Nature of the data set: Induction of doxorubicin accumulation in P-gp knocked out human primary mesothelioma stem cells co-expressing CRISPR-Cas at 10 nM after 3 hrs by spectrofluorimetric analysis. It is filed as functional. The procedure, abridged:
as §4

Data set [19] has as its target Multidrug resistance-associated protein 1 (Homo sapiens, UniProt P33527). Nature of the data set: Inhibition of MRP1 (unknown origin) expressed in MDCK cells assessed as increase in calcein-AM accumulation incubated for 30 mins by calcein-AM dye based fluorescence assay. It is filed as cell-based. Put shortly:
as §3

Data set [20] addresses T2, Broad substrate specificity ATP-binding cassette transporter ABCG2 (Homo sapiens, UniProt Q9UNQ0).
T2 sequence (Q9UNQ0 whole entry): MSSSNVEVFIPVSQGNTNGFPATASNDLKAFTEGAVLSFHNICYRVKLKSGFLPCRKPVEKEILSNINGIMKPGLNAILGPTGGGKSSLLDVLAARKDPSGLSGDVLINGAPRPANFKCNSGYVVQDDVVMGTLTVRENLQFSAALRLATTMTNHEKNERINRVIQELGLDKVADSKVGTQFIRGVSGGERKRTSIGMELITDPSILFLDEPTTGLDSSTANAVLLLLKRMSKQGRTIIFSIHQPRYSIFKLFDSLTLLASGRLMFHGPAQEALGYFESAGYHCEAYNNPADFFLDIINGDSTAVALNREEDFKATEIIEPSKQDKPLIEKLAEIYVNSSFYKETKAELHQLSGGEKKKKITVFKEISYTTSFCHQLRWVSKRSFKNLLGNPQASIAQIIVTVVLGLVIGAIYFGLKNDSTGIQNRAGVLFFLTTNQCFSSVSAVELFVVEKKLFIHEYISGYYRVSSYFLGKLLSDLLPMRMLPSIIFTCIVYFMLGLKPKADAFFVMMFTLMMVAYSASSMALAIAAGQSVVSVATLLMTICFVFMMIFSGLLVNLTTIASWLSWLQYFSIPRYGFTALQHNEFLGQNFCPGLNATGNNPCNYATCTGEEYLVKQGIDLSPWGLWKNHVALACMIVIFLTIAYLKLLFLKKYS
Nature of the data set: Inhibition of BCRP (unknown origin) expressed in MDCK cells assessed as reduction in Hoechst 33342 efflux preincubated for 30 mins followed by Hoechst 3334 addition measured after 30 mins by fluorescence assay. It is filed as cell-based. To be noted: mdck. The procedure, abridged: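 MDCK-BCRP monolayers (30,000 cells/well, confluent overnight) preincubated 30 min at 37 °C with compound (0.1–100 µM final). Hoechst 33342 then added (8 µM final) for 30 min. Cells fixed 20 min in 4% PFA, washed with ice-cold PBS and read at ex 340/em 485 nm. EC50 fitted from % fluorescence increase over basal vs log dose. Mean ± SEM, three experiments in triplicate.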

Data set [21] deals with T1, ATP-dependent translocase ABCB1. Nature of the data set: Inhibition of MDR1 (unknown origin) expressed in MDCK1 cells assessed as potentiation of doxorubicin-induced decrease in cell proliferation at 1 uM administered alone on day 2 followed by drug addition day 3 along with doxorubicin addition by MTT assay. It is filed as cell-based. Put shortly: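 MDCK-MDR1 cells, 10000/well. On day 2, compound alone at 10 nM, 100 nM or 1 µM. On day 3, medium replaced with compound alone or with 10 µM doxorubicin; 48 h assay. MTT 0.5 mg/mL for 3–4 h at 37 °C, formazan dissolved in DMSO/EtOH 1:1, absorbance read at 570/630 nm. Solvent 1% v/v DMSO. Mean ± SEM, two experiments in triplicate; one-way ANOVA.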

For data set [22] the target is unchanged. Nature of the data set: Inhibition of MDR1 in human primary glioblastoma stem cells assessed as increase in doxorubicin-induced reduction in cell viability at 10 nM after 72 hrs by ATPlite luminescence assay. The note with it: 0.01 µM. Put shortly: as §1
The target is the same in data set [23]. Kind of data set: Inhibition of MDR1 in human primary mesothelioma stem cells assessed as increase in doxorubicin-induced reduction in cell viability at 10 nM after 24 hrs by LDH release assay. The note with it: 0.01 µM.
The target is the same in data set [24]. Kind of data set: Inhibition of MDR1 in human primary mesothelioma stem cells assessed as increase in doxorubicin-induced reduction in cell viability at 1 uM after 24 hrs by LDH release assay.
Data set [25] is filed under the species Homo sapiens. Nature of the data set: Potentiation of doxorubicin-induced cytotoxicity in human differentiated primary mesothelioma stem cells assessed as increase in doxorubicin-induced reduction in cell viability at 1 uM after 24 hrs by LDH release assay. It is filed as functional, cell-based.
For data set [26], the species on record is Homo sapiens. Kind of data set: Potentiation of doxorubicin-induced cytotoxicity in human differentiated primary glioblastoma cells assessed as increase in doxorubicin-induced reduction in cell viability at 1 uM after 24 hrs by LDH release assay. It is filed as functional, cell-based.
Data set [27] concerns the target T1, ATP-dependent translocase ABCB1. Nature of the data set: Inhibition of MDR1 in human primary glioblastoma stem cells assessed as increase in doxorubicin-induced reduction in cell viability at 1 uM after 24 hrs by LDH release assay.
Data set [28] has the same target. Kind of data set: Inhibition of MDR1 in human primary mesothelioma stem cells assessed as increase in doxorubicin-induced reduction in cell viability at 1 uM after 72 hrs by ATPlite luminescence assay. Put shortly: as §1
For data set [29], the species on record is Homo sapiens. Kind of data set: Potentiation of doxorubicin-induced cytotoxicity in human differentiated primary glioblastoma cells assessed as increase in doxorubicin-induced reduction in cell viability at 1 uM after 72 hrs by ATPlite luminescence assay. It is filed as functional, cell-based. The procedure, abridged: as §1
The species named for data set [30] is Homo sapiens. Nature of the data set: Potentiation of doxorubicin-induced cytotoxicity in human differentiated primary mesothelioma stem cells assessed as increase in doxorubicin-induced reduction in cell viability at 1 uM after 72 hrs by ATPlite luminescence assay. It is filed as functional, cell-based. Put shortly:
as §1

The target of data set [31] is T1, ATP-dependent translocase ABCB1. Nature of the data set: Inhibition of MDR1 in human primary glioblastoma stem cells assessed as increase in doxorubicin-induced reduction in cell viability at 1 uM after 72 hrs by ATPlite luminescence assay. Put shortly:
as §1

The source made the active and inactive calls. The calls are words filed in the database; no cut-off is given here. A value given as a limit tells only on which side of the number the result lay.

T1 sequence (P08183 whole entry): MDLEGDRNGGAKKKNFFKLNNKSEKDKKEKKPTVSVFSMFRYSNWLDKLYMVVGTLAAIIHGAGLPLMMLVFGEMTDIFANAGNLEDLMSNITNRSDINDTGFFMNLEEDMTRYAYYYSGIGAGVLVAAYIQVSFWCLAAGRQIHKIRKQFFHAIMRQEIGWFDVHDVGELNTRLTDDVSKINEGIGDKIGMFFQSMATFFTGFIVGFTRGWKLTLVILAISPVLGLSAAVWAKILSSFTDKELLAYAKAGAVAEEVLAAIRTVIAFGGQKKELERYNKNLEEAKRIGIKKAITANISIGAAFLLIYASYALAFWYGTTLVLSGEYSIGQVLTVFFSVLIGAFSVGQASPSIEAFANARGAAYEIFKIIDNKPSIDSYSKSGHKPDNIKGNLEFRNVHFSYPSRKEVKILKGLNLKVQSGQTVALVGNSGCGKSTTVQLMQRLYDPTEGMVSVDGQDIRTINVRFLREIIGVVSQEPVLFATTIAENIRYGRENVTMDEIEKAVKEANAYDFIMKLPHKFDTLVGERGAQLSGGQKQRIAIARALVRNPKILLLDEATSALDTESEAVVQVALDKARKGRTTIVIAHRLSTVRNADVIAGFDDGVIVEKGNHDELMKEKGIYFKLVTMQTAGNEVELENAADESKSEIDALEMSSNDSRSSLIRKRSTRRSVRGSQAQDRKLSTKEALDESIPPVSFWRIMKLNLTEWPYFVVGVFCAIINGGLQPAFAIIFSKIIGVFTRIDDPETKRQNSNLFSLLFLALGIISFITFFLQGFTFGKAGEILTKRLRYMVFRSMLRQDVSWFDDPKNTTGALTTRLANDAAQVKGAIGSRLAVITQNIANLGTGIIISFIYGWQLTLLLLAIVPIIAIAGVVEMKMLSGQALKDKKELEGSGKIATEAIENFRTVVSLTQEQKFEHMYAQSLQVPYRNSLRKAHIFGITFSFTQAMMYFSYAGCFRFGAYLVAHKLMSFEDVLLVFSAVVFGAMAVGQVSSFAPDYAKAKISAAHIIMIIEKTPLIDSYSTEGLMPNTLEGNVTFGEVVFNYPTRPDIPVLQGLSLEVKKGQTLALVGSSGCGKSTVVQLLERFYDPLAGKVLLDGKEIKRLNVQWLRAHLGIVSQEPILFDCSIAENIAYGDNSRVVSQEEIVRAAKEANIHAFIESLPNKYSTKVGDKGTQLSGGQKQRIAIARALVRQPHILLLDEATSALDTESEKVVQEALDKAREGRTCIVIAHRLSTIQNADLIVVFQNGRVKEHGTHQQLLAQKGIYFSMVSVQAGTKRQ
Sequence of MDR1 (ABCB1, P-glycoprotein) (P08183 whole entry): as above
Sequence of Multidrug resistance-associated protein 1 (P33527 whole entry): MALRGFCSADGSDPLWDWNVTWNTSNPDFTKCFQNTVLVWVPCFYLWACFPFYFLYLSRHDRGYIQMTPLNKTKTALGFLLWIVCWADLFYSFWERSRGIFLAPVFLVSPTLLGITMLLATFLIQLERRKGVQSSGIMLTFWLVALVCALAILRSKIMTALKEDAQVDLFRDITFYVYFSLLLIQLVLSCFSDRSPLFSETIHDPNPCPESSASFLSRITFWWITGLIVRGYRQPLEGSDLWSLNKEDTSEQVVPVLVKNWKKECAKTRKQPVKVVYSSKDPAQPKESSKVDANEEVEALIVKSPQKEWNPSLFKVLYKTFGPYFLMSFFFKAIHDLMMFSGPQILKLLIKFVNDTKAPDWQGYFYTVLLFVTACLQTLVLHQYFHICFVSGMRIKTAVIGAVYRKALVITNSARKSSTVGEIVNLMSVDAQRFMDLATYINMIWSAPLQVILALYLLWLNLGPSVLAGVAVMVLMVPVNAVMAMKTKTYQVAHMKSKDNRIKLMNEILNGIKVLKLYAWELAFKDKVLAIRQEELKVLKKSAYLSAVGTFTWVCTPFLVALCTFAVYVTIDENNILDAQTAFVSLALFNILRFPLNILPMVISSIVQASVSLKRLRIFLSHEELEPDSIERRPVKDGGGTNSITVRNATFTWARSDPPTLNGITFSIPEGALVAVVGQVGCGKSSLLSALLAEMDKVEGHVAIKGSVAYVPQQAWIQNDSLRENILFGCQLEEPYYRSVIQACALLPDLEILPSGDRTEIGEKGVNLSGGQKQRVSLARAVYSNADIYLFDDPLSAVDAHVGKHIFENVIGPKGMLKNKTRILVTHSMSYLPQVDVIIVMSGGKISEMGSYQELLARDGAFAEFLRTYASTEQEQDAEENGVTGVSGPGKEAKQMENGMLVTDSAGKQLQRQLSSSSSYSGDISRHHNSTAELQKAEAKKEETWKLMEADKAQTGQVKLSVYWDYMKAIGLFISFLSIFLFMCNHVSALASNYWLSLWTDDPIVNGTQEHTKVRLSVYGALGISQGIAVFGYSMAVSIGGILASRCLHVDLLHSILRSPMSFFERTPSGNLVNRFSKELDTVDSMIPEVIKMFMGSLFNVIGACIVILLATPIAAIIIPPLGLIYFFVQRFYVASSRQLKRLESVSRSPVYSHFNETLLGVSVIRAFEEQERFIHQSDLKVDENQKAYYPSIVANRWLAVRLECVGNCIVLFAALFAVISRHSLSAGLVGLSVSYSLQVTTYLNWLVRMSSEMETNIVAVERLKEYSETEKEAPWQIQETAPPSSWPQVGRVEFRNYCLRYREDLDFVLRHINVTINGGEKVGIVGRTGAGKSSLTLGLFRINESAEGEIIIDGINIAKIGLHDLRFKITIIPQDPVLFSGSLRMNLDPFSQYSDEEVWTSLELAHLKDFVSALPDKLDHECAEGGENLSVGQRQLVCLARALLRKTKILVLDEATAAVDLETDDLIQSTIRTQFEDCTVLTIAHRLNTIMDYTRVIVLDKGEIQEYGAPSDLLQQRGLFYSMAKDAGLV

Regarding `COc1cc2c(cc1OC)CN(Cc1ccc(-c3ccc(N(S(=O)(=O)c4ccccc4)S(=O)(=O)c4ccccc4)cc3)cc1)CC2`, the result in the data set filed under Homo sapiens [1], in the data set filed under Homo sapiens [3], in the data set listed under Homo sapiens [5], in the data set listed under Homo sapiens [9], in the data set filed under Homo sapiens [11] and in the data set filed under Homo sapiens [13] was inactive. For the same molecule, the result in the data set listed under Homo sapiens [17] and in the data set listed under Homo sapiens [18] was inactive. The “inhibition (INH)” value in [2], in [6], in [7], in data set [8], in [12] and in data set [15] was “Active” each time. The “inhibition (INH)” value in [21], in data set [22] and in data set [23] was “Active” throughout. Further, the EC50 in [4] was 15.3 nM; in [19] it was “Not Active”; in [20] it was “Not Active”. Also, the Activity result in data set [10] and in data set [14] was “Non-Toxic” throughout. Besides, the efflux ratio in [16] is over 20.
With `COc1cc2c(cc1OC)CN(CCc1ccc(NC(=O)c3cccc4c(=O)c5cccc(OC)c5[nH]c34)cc1)CC2` [ELACRIDAR], the result in the data set filed under Homo sapiens [3], in the data set listed under Homo sapiens [25], in the data set filed under Homo sapiens [26], in the data set filed under Homo sapiens [9], in the data set listed under Homo sapiens [29] and in the data set filed under Homo sapiens [30] was inactive. In addition, the “inhibition (INH)” value in [24], in data set [7], in data set [27], in data set [8], in data set [28] and in data set [31] was “Active” throughout.

Broadly, the EC50 is the concentration giving half of the maximal effect. As a reminder, the efflux ratio is the permeability from basolateral to apical divided by that in the opposite direction, in the common usage.

These data come from ChEMBL document CHEMBL4411301, “Design, Biological Evaluation, and Molecular Modeling of Tetrahydroisoquinoline Derivatives: Discovery of A Potent P-Glycoprotein Ligand Overcoming Multidrug Resistance in Cancer Stem Cells” (J Med Chem, 2019).
